# ChEMBL document CHEMBL1141182, “Selective benzopyranone and pyrimido[2,1-a]isoquinolin-4-one inhibitors of DNA-dependent protein kinase: synthesis, structure-activity studies, and radiosensitization of a human tumor cell line in vitro” (J Med Chem, 2005)
# Target: T1, Serine-protein kinase ATM (Homo sapiens, UniProt Q13315)
# Assay: Inhibition of ATM kinase using rabbit polyclonal antisera
# Design: species or system Oryctolagus cuniculus
# Conditions: target entry is the homologue from another species
# How it was run: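 ATM kinase activity assayed following a previously published method, using rabbit polyclonal antisera raised against the COOH-terminal 400 amino acids of ATM.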
row,IC50 [µM],SMILES
1,> 100,O=c1cc(N2CCOCC2)oc2c(-c3ccccc3)cccc12 [LY-294002]

# Target: T2, Serine/threonine-protein kinase ATR (Homo sapiens, UniProt Q13535)
# Assay: Inhibition of ATR kinase using rabbit polyclonal antisera; No inhibition observed at 100 uM
# Design: species or system Oryctolagus cuniculus
# Conditions: target entry is the homologue from another species
# T2 sequence (Q13535 whole entry): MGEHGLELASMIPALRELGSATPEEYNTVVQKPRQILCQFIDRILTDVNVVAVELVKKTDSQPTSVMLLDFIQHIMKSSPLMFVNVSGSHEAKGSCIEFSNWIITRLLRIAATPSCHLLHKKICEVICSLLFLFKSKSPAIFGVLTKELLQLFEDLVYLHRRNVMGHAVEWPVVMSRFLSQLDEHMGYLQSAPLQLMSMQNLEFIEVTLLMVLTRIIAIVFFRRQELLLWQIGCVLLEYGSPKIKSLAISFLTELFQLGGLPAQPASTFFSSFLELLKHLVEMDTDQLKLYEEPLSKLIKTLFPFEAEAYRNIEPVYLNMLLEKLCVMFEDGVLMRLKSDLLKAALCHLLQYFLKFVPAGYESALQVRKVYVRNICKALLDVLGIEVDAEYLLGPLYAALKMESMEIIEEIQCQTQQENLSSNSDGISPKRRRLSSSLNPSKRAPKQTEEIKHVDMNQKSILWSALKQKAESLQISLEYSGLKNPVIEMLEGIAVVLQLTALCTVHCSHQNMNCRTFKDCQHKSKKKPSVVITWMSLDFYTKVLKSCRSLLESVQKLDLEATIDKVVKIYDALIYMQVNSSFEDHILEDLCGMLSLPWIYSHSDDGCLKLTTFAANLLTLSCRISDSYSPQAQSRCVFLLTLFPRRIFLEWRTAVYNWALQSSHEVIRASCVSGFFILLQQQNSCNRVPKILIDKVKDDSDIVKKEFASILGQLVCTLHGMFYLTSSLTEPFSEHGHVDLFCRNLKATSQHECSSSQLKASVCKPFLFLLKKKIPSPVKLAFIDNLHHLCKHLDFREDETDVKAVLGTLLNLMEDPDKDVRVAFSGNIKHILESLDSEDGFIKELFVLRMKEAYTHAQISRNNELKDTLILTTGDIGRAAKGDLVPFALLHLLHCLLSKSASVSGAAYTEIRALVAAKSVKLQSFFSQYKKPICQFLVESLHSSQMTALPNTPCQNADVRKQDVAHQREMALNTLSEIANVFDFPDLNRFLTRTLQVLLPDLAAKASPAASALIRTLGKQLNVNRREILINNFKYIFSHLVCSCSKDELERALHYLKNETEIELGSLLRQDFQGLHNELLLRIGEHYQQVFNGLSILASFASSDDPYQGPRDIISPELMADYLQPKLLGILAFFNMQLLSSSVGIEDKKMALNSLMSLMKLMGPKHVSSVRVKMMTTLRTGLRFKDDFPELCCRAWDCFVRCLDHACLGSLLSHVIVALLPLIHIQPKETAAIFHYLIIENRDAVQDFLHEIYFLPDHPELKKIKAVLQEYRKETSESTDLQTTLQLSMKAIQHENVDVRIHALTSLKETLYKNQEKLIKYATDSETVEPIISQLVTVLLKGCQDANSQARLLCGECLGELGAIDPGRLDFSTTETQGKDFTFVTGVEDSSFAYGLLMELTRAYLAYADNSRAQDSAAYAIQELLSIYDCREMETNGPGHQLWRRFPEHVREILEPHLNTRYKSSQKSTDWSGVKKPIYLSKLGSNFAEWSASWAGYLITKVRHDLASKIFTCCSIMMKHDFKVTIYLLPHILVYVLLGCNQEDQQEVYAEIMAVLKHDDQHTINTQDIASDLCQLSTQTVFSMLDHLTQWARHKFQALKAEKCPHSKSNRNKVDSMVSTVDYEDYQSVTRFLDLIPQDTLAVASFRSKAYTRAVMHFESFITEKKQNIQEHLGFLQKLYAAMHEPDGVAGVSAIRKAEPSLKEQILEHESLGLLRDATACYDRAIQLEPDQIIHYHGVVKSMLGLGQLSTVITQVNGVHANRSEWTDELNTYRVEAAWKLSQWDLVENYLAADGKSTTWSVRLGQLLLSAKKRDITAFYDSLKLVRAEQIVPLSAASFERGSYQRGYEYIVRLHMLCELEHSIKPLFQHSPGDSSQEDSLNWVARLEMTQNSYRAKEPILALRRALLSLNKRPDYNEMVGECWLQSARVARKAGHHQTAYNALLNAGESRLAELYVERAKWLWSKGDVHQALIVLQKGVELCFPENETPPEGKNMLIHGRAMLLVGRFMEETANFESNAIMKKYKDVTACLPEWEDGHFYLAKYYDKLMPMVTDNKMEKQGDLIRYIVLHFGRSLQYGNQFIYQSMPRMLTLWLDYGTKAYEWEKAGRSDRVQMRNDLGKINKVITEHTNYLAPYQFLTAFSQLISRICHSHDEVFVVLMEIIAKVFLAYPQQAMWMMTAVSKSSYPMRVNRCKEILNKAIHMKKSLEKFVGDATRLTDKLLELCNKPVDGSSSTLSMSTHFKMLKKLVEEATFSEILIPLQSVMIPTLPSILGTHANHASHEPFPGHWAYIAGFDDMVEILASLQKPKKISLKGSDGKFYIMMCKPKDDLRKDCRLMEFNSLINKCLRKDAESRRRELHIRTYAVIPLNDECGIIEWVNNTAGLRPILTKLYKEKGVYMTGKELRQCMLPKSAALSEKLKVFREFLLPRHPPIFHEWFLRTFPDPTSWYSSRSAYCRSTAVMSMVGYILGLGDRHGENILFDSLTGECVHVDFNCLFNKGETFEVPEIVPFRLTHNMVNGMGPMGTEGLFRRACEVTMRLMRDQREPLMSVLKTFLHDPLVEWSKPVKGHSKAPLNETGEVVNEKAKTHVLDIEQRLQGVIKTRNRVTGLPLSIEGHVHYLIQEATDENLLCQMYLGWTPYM
row,IC50 [µM],SMILES
1,> 100,O=c1cc(N2CCOCC2)nc2c3ccccc3ccn12
2,> 100,O=c1cc(N2CCOCC2)oc2c1ccc1ccccc12
3,> 100,CC1CN(c2cc(=O)c3ccc4ccccc4c3o2)CCO1 (stereo not given)

# Target: Phosphatidylinositol 4,5-bisphosphate 3-kinase catalytic subunit alpha isoform (Homo sapiens, UniProt P42336)
# Assay: Inhibition of Phosphatidylinositol 3-kinase
# Conditions: not given
# How it was run: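 PI 3-kinase assay run following a prior method, with baculovirus-derived recombinant human p110α and p85α.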
# Chain of Phosphatidylinositol 4,5-bisphosphate 3-kinase catalytic subunit alpha isoform (P42336 whole entry, canonical isoform): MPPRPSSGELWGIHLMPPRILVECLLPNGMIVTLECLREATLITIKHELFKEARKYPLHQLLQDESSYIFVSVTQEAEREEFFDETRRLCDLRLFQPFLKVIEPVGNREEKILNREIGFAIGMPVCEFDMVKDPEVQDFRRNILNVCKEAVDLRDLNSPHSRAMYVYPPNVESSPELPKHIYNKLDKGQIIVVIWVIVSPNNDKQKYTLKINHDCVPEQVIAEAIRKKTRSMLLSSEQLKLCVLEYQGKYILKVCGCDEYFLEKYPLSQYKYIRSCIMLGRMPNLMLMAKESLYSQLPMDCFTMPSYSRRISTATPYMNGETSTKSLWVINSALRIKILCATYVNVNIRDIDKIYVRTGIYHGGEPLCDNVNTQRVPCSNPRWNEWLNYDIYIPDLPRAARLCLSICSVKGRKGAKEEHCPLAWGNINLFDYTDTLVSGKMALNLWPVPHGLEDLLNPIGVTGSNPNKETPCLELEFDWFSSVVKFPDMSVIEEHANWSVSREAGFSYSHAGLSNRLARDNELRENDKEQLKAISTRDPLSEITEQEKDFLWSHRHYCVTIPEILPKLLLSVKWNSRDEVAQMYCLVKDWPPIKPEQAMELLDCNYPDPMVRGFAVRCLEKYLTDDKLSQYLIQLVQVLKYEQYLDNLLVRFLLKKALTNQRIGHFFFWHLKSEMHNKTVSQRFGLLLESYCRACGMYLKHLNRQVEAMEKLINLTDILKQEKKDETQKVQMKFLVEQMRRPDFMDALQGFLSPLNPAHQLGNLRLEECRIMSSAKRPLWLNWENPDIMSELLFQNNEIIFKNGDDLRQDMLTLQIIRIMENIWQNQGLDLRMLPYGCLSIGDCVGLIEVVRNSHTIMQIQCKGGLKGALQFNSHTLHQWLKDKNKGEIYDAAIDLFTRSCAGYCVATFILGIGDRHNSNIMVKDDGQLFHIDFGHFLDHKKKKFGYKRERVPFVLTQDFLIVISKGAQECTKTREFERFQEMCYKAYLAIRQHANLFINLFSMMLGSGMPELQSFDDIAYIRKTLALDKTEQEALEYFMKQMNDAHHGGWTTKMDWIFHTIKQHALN
row,IC50 [µM],SMILES
1,> 100,O=c1cc(N2CCOCC2)nc2c3ccccc3ccn12
2,> 100,O=c1cc(N2CCCCC2)oc2c(-c3ccccc3)cccc12
3,> 100,O=c1cc(N2CCSCC2)oc2c(-c3ccccc3)cccc12
4,2.4,CC1CN(c2cc(=O)c3ccc4ccccc4c3o2)CCO1 (stereo not given)

# Target: Serine/threonine-protein kinase mTOR (Homo sapiens, UniProt P42345)
# Assay: Inhibition of mTOR protein isolated from HeLa cells
# Conditions: not given
# How it was run: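 mTOR immunoprecipitated from HeLa cell cytoplasmic extract. Activity measured following a prior method, with recombinant PHAS-1 as substrate.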
row,IC50 [µM],SMILES
1,5.3,O=c1cc(N2CCOCC2)nc2c3ccccc3ccn12
2,4.8,CC1CN(c2cc(=O)c3ccc4ccccc4c3o2)CCO1 (stereo not given)

# Target: T1, Serine-protein kinase ATM
# Assay: Inhibition of ATM kinase using rabbit polyclonal antisera; No inhibition observed at 100 uM
# Design: species or system Oryctolagus cuniculus
# Conditions: target entry is the homologue from another species
row,IC50 [µM],SMILES
1,> 100,O=c1cc(N2CCOCC2)nc2c3ccccc3ccn12
2,> 100,O=c1cc(N2CCOCC2)oc2c1ccc1ccccc12
3,> 100,CC1CN(c2cc(=O)c3ccc4ccccc4c3o2)CCO1 (stereo not given)

# Target: DNA-dependent protein kinase catalytic subunit (Homo sapiens, UniProt P78527)
# Assay: Inhibition of DNA dependent protein kinase isolated from HeLa cells
# Assay type: cell-free
# Conditions: not given
row,SMILES,IC50 [µM]
1,O=c1cc(N2CCOCC2)c2ccccc2o1,4.82
2,O=c1cc(N2CCSCC2)c2cc3ccccc3cc2o1,5.15
3,O=c1cc(N(CCO)Cc2ccccc2)nc2c3ccccc3ccn12,> 10
4,Cc1ccc2oc(=O)cc(N3CCOCC3)c2c1,5.35
5,CC1(C)CN(c2cc(=O)n3ccc4ccccc4c3n2)CCO1,6.71
6,CC1CCC(C)N(c2cc(=O)n3ccc4ccccc4c3n2)C1 (stereo not given),> 10
7,O=c1cc(-c2ccc(F)cc2)oc2c1ccc1ccccc12,> 10
8,CN1CCN(c2cc(=O)c3ccc4ccccc4c3o2)CC1,> 10
9,O=c1cc(NCCO)nc2c3ccccc3ccn12,> 10
10,COc1cccc2c(N3CCOCC3)cc(=O)oc12,10.9
11,O=c1cc(NCC2CCCO2)oc2c1ccc1ccccc12 (stereo not given),> 10
12,CN(CCO)c1cc(=O)n2ccc3ccccc3c2n1,> 10
13,O=c1cc(-c2ccccc2F)oc2c1ccc1ccccc12,8.59
14,Cc1cccc2c(N3CCOCC3)cc(=O)oc12,8.05
15,O=c1cc(N2CCCC2)nc2c3ccccc3ccn12,6.68
16,CCC1CN(c2cc(=O)n3ccc4ccccc4c3n2)CCO1 (stereo not given),> 10
17,Nc1ccc(-c2cc(=O)c3ccc4ccccc4c3o2)cc1,7.7
18,O=c1cc(NCC2CCCO2)nc2c3ccccc3ccn12 (stereo not given),> 10
19,CN1CCN(c2cc(=O)n3ccc4ccccc4c3n2)CC1,> 10
20,O=c1cc(N2CCCC2)oc2c1ccc1ccccc12,6.17
21,O=c1cc(-c2cccc(Cl)c2)oc2c1ccc1ccccc12,> 10
22,COc1cccc2oc(=O)cc(N3CCOCC3)c12,> 10
23,Nc1cccc(-c2cc(=O)c3ccc4ccccc4c3o2)c1,> 10
24,CC(C)(C)c1ccc(-c2cc(=O)c3ccc4ccccc4c3o2)cc1,> 10
25,OCCOCC/N=c1\cc(O)c2ccc3ccccc3c2o1,> 10
26,O=c1cc(NCC(O)c2cccc(O)c2)nc2c3ccccc3ccn12 (stereo not given),> 10

row,SMILES,IC50 [µM]
1,O=c1cc(N2CCC(O)C2)oc2c1ccc1ccccc12 (stereo not given),9.27
2,O=c1cc(-c2ccccc2[N+](=O)[O-])oc2c1ccc1ccccc12,> 10
3,O=c1cc(-c2cccc(F)c2)oc2c1ccc1ccccc12,5.71
4,O=c1cc(N2CCC[C@H](CO)C2)oc2c1ccc1ccccc12,> 10
5,O=c1cc(-c2cccc([N+](=O)[O-])c2)oc2c1ccc1ccccc12,> 10
6,O=c1cc(-c2ccc(Cl)cc2)oc2c1ccc1ccccc12,> 10
7,O=c1cc(-c2ccc([N+](=O)[O-])cc2)oc2c1ccc1ccccc12,> 10
8,O=c1cc(N2CCNCC2)oc2c1ccc1ccccc12,> 10
9,CC(O)CNc1cc(=O)n2ccc3ccccc3c2n1 (stereo not given),> 10
10,O=c1cc(NCC(O)CO)nc2c3ccccc3ccn12 (stereo not given),8.46
11,O=c1cc(N2CC[C@@H](O)C2)nc2c3ccccc3ccn12,6.49
12,O=c1cc(NCCOc2ccccc2Br)oc2c1ccc1ccccc12,> 10
13,O=c1cc(-c2ccncc2)oc2c1ccc1ccccc12,> 10
14,O=c1cc(N2CC[S+]([O-])CC2)oc2c(-c3ccccc3)cccc12,5.71
15,O=c1cc(N2CCCCC2)c2ccccc2o1,8.81
16,C#CCCN(C)c1cc(=O)n2ccc3ccccc3c2n1,> 10
17,O=c1cc(-c2ccccc2)oc2c1ccc1ccccc12 [ALPHA-NAPHTHOFLAVONE],4.98
18,O=c1cc(-c2ccccc2Cl)oc2c1ccc1ccccc12,> 10
19,COc1ccc2c(N3CCOCC3)cc(=O)oc2c1,11.3
20,CN(CC(O)c1ccccc1)c1cc(=O)n2ccc3ccccc3c2n1 (stereo not given),10.5
21,O=c1cc(N2CCOc3ccccc32)oc2c1ccc1ccccc12,> 10
22,O=c1cc(-c2ccccc2)oc2ccccc12 [FLAVONE],> 10
23,Nc1ccccc1-c1cc(=O)c2ccc3ccccc3c2o1,> 10
24,O=c1cc(N2CCOC(CO)C2)nc2c3ccccc3ccn12 (stereo not given),> 10
25,O=c1cc(N(CCO)CCO)nc2c3ccccc3ccn12,> 10

# Results, then the compound that gave them:
row,IC50 [µM],SMILES
1,4.67,O=c1cc(N2CCCCC2)oc2c(-c3ccccc3)cccc12
2,4.14,CC1CN(c2cc(=O)c3ccc4ccccc4c3o2)CC(C)O1 (stereo not given)
3,3.81,O=c1cc(N2CCCCC2)oc2c1ccc1ccccc12
4,3.52,CC1(C)CN(c2cc(=O)c3ccc4ccccc4c3o2)CCO1
5,3.27,O=c1cc(N2CCOCC2)c2cc(Cl)ccc2o1
6,3.25,C[C@@H]1CN(c2cc(=O)n3ccc4ccccc4c3n2)C[C@H](C)O1
7,3.24,O=c1cc(N2CCOCC2)c2cc3ccccc3cc2o1
8,3.19,O=c1cc(N2C[C@H]3C[C@@H]2CO3)oc2c1ccc1ccccc12
9,2.81,O=c1cc(N2CC=CC2)nc2c3ccccc3ccn12
10,2.24,O=c1cc(N2CCOCC2)oc2ccc(-c3ccccc3)cc12
11,2.01,O=c1cc(N2CCCOCC2)oc2c1ccc1ccccc12
12,2,O=c1cc(N2CCOCC2)nc2ccccn12
13,1.92,O=c1cc(-c2cccnc2)oc2c1ccc1ccccc12
14,1.9,O=c1cc(N2CCOCC2)c2c(ccc3ccccc32)o1
15,1.75,COc1ccc2oc(=O)cc(N3CCOCC3)c2c1
16,1.69,O=c1cc(N2CCSCC2)nc2c3ccccc3ccn12
17,1.65,Cc1cccc2c(=O)cc(N3CCOCC3)oc12
18,1.61,O=c1cc(N2CCSCC2)oc2c(-c3ccccc3)cccc12
19,1.38,O=c1cc(N2CCSCC2)oc2c1ccc1ccccc12
20,1.2,COc1cccc2c(=O)cc(N3CCOCC3)oc12
21,0.95,COc1ccc2c(=O)cc(N3CCOCC3)oc2c1
22,0.39,O=c1cc(N2CCOCC2)oc2cc3ccccc3cc12
23,0.36,O=c1cc(N2CCOCC2)oc2c3c(ccc12)CCCC3
24,0.28,O=c1cc(N2CCOCC2)nc2c3ccccc3ccn12
25,0.26,S=c1cc(N2CCOCC2)oc2c1ccc1ccccc12

# Target: T2, Serine/threonine-protein kinase ATR
# Assay: Inhibition of ATR kinase using rabbit polyclonal antisera
# Design: species or system Oryctolagus cuniculus
# Conditions: target entry is the homologue from another species
# How it was run: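 ATR kinase activity measured following earlier published methods, using antisera raised against ATR amino acids 400–480.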
row,IC50 [µM],SMILES
1,> 100,O=c1cc(N2CCOCC2)oc2c(-c3ccccc3)cccc12 [LY-294002]
